DNMT1 inh – human DNMT1 methyltransferase inhibitors, primary screen, biochemical, molecular beacon, fluorescence, HinP1I cleavage, uHTS; DNA (cytosine-5)-methyltransferase 1 (Homo sapiens), P26358; 0.83% of 360,000 active; inhibition (reported as % activation of signal), % at 10 µM; AID 588458, 2011; in the data active = inhibition above about 50%
LMPTP inh – LMPTP phosphatase inhibitors, primary screen, biochemical, fluorescence intensity, uHTS; Low molecular weight phosphotyrosine protein phosphatase (Homo sapiens), P24666; recombinant LMPTP-A, OMFP fluorogenic substrate; inhibition, % at 20 µM; 0.22% of 360,000 active; AID 651560, 2012;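 active = compounds that cut the enzyme signal by at least half of the control window in the single-dose screen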;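 note: plate controls were DMSO wells with enzyme plus substrate for no effect and substrate without enzyme for full effect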
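Test system: LMPTP-A phosphatase enzyme; input: 0.625 nM LMPTP-A final; reagent: OMFP substrate, 400 µM final; compound dosing: 20 µM single dose, 3% DMSO; incubation: 50 min dark incubation at room temperature; measured by: endpoint fluorescence intensity from OMFP dephosphorylation; measure: % inhibition relative to no-enzyme and uninhibited control wells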
SUMO1 PPI mod – modulators of SUMO1 protein-protein interactions, primary screen, biochemical, uHTS; Small ubiquitin-related modifier 1 (Homo sapiens), P63165; SUMO1 binding to a labelled peptide, TR-FRET, 1 h; inhibition, % at 20 µM; 0.33% of 360,000 active; AID 602429, 2012; in the data active = inhibition above about 37%
Target sequence (P63165 whole entry, looked up): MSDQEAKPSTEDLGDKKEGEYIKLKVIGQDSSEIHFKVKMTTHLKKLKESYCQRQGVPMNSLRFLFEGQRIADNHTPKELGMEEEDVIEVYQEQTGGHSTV
STEP inh – STEP phosphatase inhibitors, primary screen, biochemical, fluorescence intensity, uHTS; Tyrosine-protein phosphatase non-receptor type 5 (Homo sapiens), P54829; recombinant STEP, OMFP fluorogenic substrate; inhibition, % at 20 µM; 0.25% of 360,000 active; AID 588621, 2011;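 active = inhibition at 20 µM, scaled per plate between control wells, above about 37%, limit read from the data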;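 note: 0% = DMSO with enzyme and substrate and 100% = substrate only without enzyme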
Target sequence (P54829 whole entry, looked up): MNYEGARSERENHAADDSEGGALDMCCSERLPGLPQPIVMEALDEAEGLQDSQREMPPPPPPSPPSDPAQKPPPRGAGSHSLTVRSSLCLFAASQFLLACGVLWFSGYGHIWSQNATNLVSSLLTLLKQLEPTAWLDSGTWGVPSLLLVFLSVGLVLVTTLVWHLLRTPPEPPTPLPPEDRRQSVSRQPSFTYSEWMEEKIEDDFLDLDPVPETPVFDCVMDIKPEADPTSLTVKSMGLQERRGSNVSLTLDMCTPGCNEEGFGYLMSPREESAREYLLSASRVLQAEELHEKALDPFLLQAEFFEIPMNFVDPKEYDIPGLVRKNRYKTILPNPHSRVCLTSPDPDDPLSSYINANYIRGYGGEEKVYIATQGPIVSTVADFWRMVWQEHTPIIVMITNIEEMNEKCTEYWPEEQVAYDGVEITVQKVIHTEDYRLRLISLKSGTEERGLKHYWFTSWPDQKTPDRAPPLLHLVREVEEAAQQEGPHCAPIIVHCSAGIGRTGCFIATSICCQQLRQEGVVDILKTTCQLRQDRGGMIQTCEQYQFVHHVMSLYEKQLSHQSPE
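Measure: Control-normalized % inhibition with plate pattern correction | Test system: STEP phosphatase, cell-free reaction | Medium: pH 6.0 Bis-Tris with DTT and Tween 20 | Technique: Fluorescence, 480/540 nm | Times: Reaction 20 min, ambient temperature | Doses: Single compound dose of 20 µM, 1% DMSO final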
Scp1 inh – Scp-1 phosphatase inhibitors, primary screen, biochemical, colorimetric, uHTS; inhibition, % at 20 µM; Carboxy-terminal domain RNA polymerase II polypeptide A small phosphatase 1 (Homo …; 0.88% of 340,000 active; Recombinant Scp1, phosphopeptide, malachite green phosphate absorbance; AID 493091, 2011;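 active = inhibition above about 50% at 20 µM, limit read from the data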;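 note: plate controls were DMSO wells with enzyme for no effect and wells lacking enzyme for full effect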
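Incubation: 45 min enzyme reaction at room temperature / System: truncated SCP-1 phosphatase (76-261aa) / Reagent: Phospho 17-mer peptide substrate / Buffer or medium: Acidic Tris acetate buffer with magnesium and detergent / Signal: absorbance at 630 nm / Doses: one concentration, 20 µM, with 1.0% DMSO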
NadD block – inhibitors of S. aureus NadD, primary screen, biochemical, colorimetric, uHTS; Nicotinate-nucleotide adenylyltransferase NadD (Staphylococcus aureus N315); 0.78% of 360,000 active; inhibition, % at 20 µM; AID 602399, 2012; purified NadD enzyme, colorimetric absorbance read-out; in the data active = inhibition above about 26%
Scp-1 conf – Scp-1 phosphatase inhibitors, retest, confirmation, biochemical, colorimetric, single concentration | recombinant SCP-1 catalytic domain, phosphate release, malachite green absorbance | 61% of 2,500 active | AID 540281, 2011 | shares compounds with Scp1 inh | inhibition, % at 20 µM;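 note: plate controls were DMSO with enzyme for no effect and buffer wells lacking enzyme for full effect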
MG interference – colorimetric readout interference by compounds, confirmation, artefact control for Scp-1 inhibitor project, biochemical, single concentration. shares compounds with Scp1 inh. Colorimetric interference counterscreen, malachite green absorbance 630 nm. apparent inhibition (interference), % at 20 µM. 2,500 tested, under 10 active. AID 540313, 2011;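 note: compounds added after enzyme reaction finished so only phosphate colour detection is probed; plate controls were DMSO wells with completed Scp-1 reaction for no effect and substrate wells lacking enzyme for full effect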
Scp-1 Tm shift – Scp-1 binding by thermal shift, confirmation, orthogonal assay for Scp-1 inhibitor project, biophysical, differential scanning fluorimetry; shares compounds with Scp1 inh; Recombinant SCP1, Sypro Orange thermal shift Tm; thermal shift relative to vanadate control, % at 40 µM; 25% of 1,500 active; AID 540329, 2011;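 active = substances whose mean melting-temperature shift, as a percentage of the reference inhibitor's shift, reaches about 5.3%, limit read from the data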;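 note: 0% = Tm of DMSO wells and 100% = Tm with sodium orthovanadate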
DNMT1 confirm – DNMT1 methyltransferase inhibitor retest, confirmation, biochemical, molecular beacon, fluorescence, single concentration; shares compounds with DNMT1 inh; DNMT1 molecular beacon HinP1I cleavage; inhibition, % at 10 µM; 8% of 2,300 active; AID 602385, 2012;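 active = average inhibition of at least 30% in the single-concentration confirmation test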
Beacon interf – shows spectral interference in the DNMT1 beacon assay; shares compounds with DNMT1 inh; DNMT1 molecular beacon spectral interference counterscreen, fluorescence 485/520; activation (fluorescence interference), % at 10 µM; 1% of 2,300 active;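 active = activation of at least 30% at 10 µM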;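 note: DNMT1 catalytic domain with a HinP1I cleavage step and a FAM/dabcyl DNA beacon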
STEP inh conf – STEP phosphatase inhibitor hit confirmation, biochemical, fluorescence intensity, single concentration. shares compounds with STEP inh. recombinant STEP, OMFP fluorogenic substrate. inhibition, % at 20 µM. 32% of 520 active. AID 623866, 2012; call rule not given here;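 note: 0% = enzyme with substrate plus DMSO and 100% = substrate without enzyme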
* = called active by the depositor; . = no result shown. Compounds with a hit are over-represented: about 2.4% of the library has one in this group of screens.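 Rule for the calls, unless noted: active = inhibition of at least 30% at 20 µM; inactive = the rest.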

SMILES	DNMT1 inh	LMPTP inh	SUMO1 PPI mod	STEP inh	Scp1 inh	NadD block	Scp-1 conf	MG interference	Scp-1 Tm shift	STEP inh conf	others
C[C@H](NS(=O)(=O)c1ccc(Cl)cc1)C(=O)OCC(=O)NC(=O)Nc1ccc2c(c1)OCCO2	0	1	1	-2	-5	-4	.	.	.	.
O=C(/C=C/c1ccc2c(c1)OCO2)c1ccc(F)cc1	-1	1	-7	4	-11	-12	.	.	.	.
O=C(N/N=C/c1cccc(O)c1)c1cc(-c2ccc3c(c2)OCO3)n[nH]1	-2	3	3	-1	4	2	.	.	.	.
NC(=O)CC(NC(=O)c1ccc(Br)cc1)c1ccc(NCc2ccc(F)cc2)c([N+](=O)[O-])c1 (stereo unspecified)	28	2	4	-1	-10	6	.	.	.	.
O=C(Cn1nnc(-c2ccc(NC(=O)c3ccccc3F)cc2)n1)NCc1ccc(F)cc1	77*	39	6	65*	52*	4	68*	-15	8.1*	20	DNMT1 confirm=1;Beacon interf=-4
COc1ccccc1OCC(=O)Nc1ccc(N2CCCCC2)cc1	-7	2	1	-1	-3	-3	.	.	.	.
COc1ccc(Cl)cc1C(=O)OCC(=O)c1c(N)n(C)c(=O)n(C)c1=O	3	0	5	-1	.	0	.	.	.	.
N#C/C(=C\c1ccc(OC(=O)c2ccc(Br)s2)cc1)c1nc2ccccc2[nH]1	82*	2	3	57*	101*	30	52*	0	5.5*	26	DNMT1 confirm=5;Beacon interf=-6
COc1ccc(-c2ocnc2C(=O)N2CCN(C(=O)C(c3ccccc3)c3ccccc3)CC2)cc1	-5	1	-2	2	-3	12	.	.	.	.
O=C(NNc1ncnc2ccccc12)c1cccc(Cl)c1	2	6	1	38*	100*	-3	91*	-7	-11	1
Cc1ccc(OCC(=O)Nc2ccncc2)c(C)c1	-2	-2	5	2	-2	-4	.	.	.	.
Fc1ccc(CNc2nc(-c3ccccc3)nc3ccccc23)cc1	-9	37	-4	0	3	4	.	.	.	.
O=C(CSc1nncc2ccccc12)Nc1cccc(C(=O)O)c1	0	-2	5	1	-6	-2	.	.	.	.
O=S(=O)(Nc1ccccc1)c1cccc2nsnc12	44	58*	-14	84*	78*	-1	59*	-11	-16	40*
COc1ccc(OC)c([N+](=O)[O-])c1C(N)=O	75*	14	5	21	68*	-7	62*	-7	-10	.	DNMT1 confirm=2;Beacon interf=-2
Cc1cc(=O)oc2cc(NC(=O)c3ccc(OC(F)F)cc3)ccc12	28	41	-1	84*	87*	-1	79*	-12	-6	13
Cc1c(CC(=O)O)c(=O)oc2c(C)c3occ(-c4ccc(Br)cc4)c3cc12	4	2	23	69*	52*	11	62*	-7	-17	6
CCOc1ccc(/C=N/NC(=O)c2cc3c(OC)cccc3[nH]2)cc1	83*	25	15	89*	79*	4	58*	-13	6.4*	41*	DNMT1 confirm=4;Beacon interf=-3
CC1(C(=O)NCc2ccccc2)CN(S(C)(=O)=O)CC(=O)N1CCc1c[nH]c2ccccc12 (stereo unspecified)	.	-1	0	.	.	.	.	.	.	.
Cc1nn(C)c(Oc2cccc(C(F)(F)F)c2)c1C#N	4	0	-2	1	-10	-5	.	.	.	.
CCC(=O)Nc1c(C#N)c2nc3ccccc3nc2n1-c1ccc(C)cc1	4	0	-14	2	-2	-3	.	.	.	.
COC(=O)c1ccc(C(=O)Nc2ccc3c(c2)C(=O)NC3=O)cc1	-4	31	95*	94*	75*	3	47*	-12	6.0*	2
O=C(COc1ccccc1)N1N=C(c2cccnc2)CC1(O)C(F)(F)F (stereo unspecified)	12	0	-4	-4	21	-5	.	.	.	.
O=c1c(C=Nc2ccc(Cl)cc2)c[nH]n1-c1cccc(Cl)n1	75*	62*	-9	79*	102*	2	99*	0	-3	2	DNMT1 confirm=2;Beacon interf=-6
COc1ccc(-c2cccc(C3CC=CC4C3C(=O)N(Cc3ccccc3)C4c3ccc(OC)c(Cl)c3)c2)cc1 (stereo unspecified)	14	4	4	2	-2	19	.	.	.	.
Cc1cc(C(=O)N/N=C/c2ccc(-c3cccc(Cl)c3Cl)o2)n[nH]1	52*	49	0	61*	61*	13	88*	-5	2	0	DNMT1 confirm=17;Beacon interf=3
O=C(Nc1nc2ccsc2c(=O)s1)c1ccc(Cl)cc1	24	54*	-31	96*	103*	6	72*	-10	5	0
NC(=O)CCC(NS(=O)(=O)c1ccc(Cl)cc1)C(=O)NCc1ccc(Cl)cc1 (stereo unspecified)	7	-2	7	-1	-9	2	-13	-16	.	.
COc1ccc(C(=O)Oc2ccc(/C=N/NC(=O)Cc3ccc([N+](=O)[O-])cc3)cc2)cc1	53*	13	0	10	91*	10	-11	-14	.	.	DNMT1 confirm=3;Beacon interf=2

Screening data deposited in PubChem BioAssay by Sanford-Burnham Center for Chemical Genomics.
